Reference: article PMC2764840 (Nature immunology, 2009)

Legend:
[1] = system: AND TCRtg DP thymocytes (AND.Rag1^−/−H-2^d); test: CD69 upregulation assay, AND thymocytes; type: cell-based, mouse; details: I-E^k-Ig dimers + anti-CD28, overnight
How it was run: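 Plates coated overnight at 4°C in PBS with 1 µg/well self-peptide-loaded I-E^k-Ig dimer (S2-cell-expressed, Protein A-purified; loaded 72 h at 37°C in 0.2 M citrate–PO₄ pH 5.0, then neutralized with 1 M pH 9.0) plus 10 µg/well anti-CD28. Thymocytes (1 × 10⁶/well) cultured overnight at 37°C in IMDM/10% FCS/2-ME; CD69 by flow cytometry. Two independent experiments.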

[2] = system: AND TCRtg CD4^+ peripheral T cells; test: Co-agonist assay; type: cell-based, mouse; details: I-E^k-Ig dimers
How it was run: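 I-E^k-Ig dimers co-loaded with MCC and test or Hb control peptide at ratios of 1:10 to 1:1,000 (pH 5.0 citrate–PO₄, 37°C, 72 h), coated at 1 µg/well in triplicate. One to 2 × 10⁶ purified splenic AND CD4⁺ T cells (H-2^b) were added per well and cultured three days. ³H-TdR was pulsed for the final 18–24 h. Values are mean ± s.d. of triplicates.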

[3] = system: AND TCRtg CD4^+ T cells in B6.K.Rag1^−/− mice; test: Homeostatic proliferation assay; type: in vivo, mouse; details: 0.5 mg i.p. on days -1 and +1; CFSE, flow cytometry
How it was run: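 Splenic AND CD4⁺ T cells were labeled with 5 µM CFSE, and 10⁶ cells/mouse were given retro-orbitally on day 0 to B6.K.Rag1⁻/⁻ recipients. Recipients received peptide i.p. (0.5 mg; also 0.1 mg) or Hb₆₄₋₇₆ control on days −1 and +1. After four days, inguinal and axillary nodes were pooled and CD4, Vα11 and CFSE analyzed by flow cytometry; totals counted. n = 8 mice/group over five experiments; Mann-Whitney.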

[4] = system: AND TCRtg DP thymocytes; test: Thymic reaggregate culture, positive selection of AND; type: cell-based, mouse; details: ANV41.2 I-E^k cells, 96 hours
How it was run: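 DP thymocytes from newborn (3–14 d) AND.Rag1⁻/⁻H-2^d mice, CD8-bead purified (1 × 10⁶), were pelleted with 5 × 10⁵ untreated ANV41.2 I-E^k cells as standing drops on transwells. Peptide was added to the lower well in I-20 plus medium (Hb control 30 µM). Cultures ran 96 h at 37°C, then CD4/CD8 flow for %CD4SP. Mean ± s.e.m. of 5 experiments; Mann-Whitney.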

Sequence: GKKVITAFNEGLK [Hb]
- CD69 upregulation (in words) [1]: did not upregulate CD69
- stimulation of AND T cells (in words) ([2]; MCC:peptide 1:20): stimulatory
- stimulation of AND T cells (in words) ([2]; MCC:peptide 1:1,000): non-stimulatory
- homeostatic proliferation of AND TCRtg T cells (in words) [3]: proliferation of the AND TCRtg T cells
- positive selection of AND CD4SP cells (in words) [4]: did not positively select AND TCRtg T cells in thymic reaggregate culture
